Laboratory results reported in ChEMBL document CHEMBL3085749, “Design, optimization, and biological evaluation of novel keto-benzimidazoles as potent and selective inhibitors of phosphodiesterase 10A (PDE10A)” (J Med Chem, 2013).

What was measured:
Format in all cases: ADME, organism-based
[1] = AUC in Sprague-Dawley rat at 2 mg/kg, iv by LC-MS/MS analysis; set-up: dose 2 mg/kg, route intravenous; details: plasma
[2] = Oral bioavailability in Sprague-Dawley rat at 10 mg/kg by LC-MS/MS analysis; details: in vivo
In short: (§1)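 Fed male Sprague−Dawley rats. Vehicle for iv was 100% DMSO; for po and ip it was 1% Tween and 2% HPMC with methanesulfonic acid, pH 2.2. Reported parameters are Cl (L/h/kg), Vss (L/kg), AUC (μM·h), T1/2 (h) and %F.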

[3] = Volume of distribution at steady state in Sprague-Dawley rat at 2 mg/kg, iv by LC-MS/MS analysis; set-up: dose 2 mg/kg, route intravenous; details: in vivo, read-out: Vdss
[4] = AUC in Sprague-Dawley rat at 10 mg/kg, po by LC-MS/MS analysis; set-up: dose 10 mg/kg, route oral; details: plasma; in short: as §1
[5] = AUC in Sprague-Dawley rat at 5 mg/kg, po by LC-MS/MS analysis; set-up: dose 5 mg/kg, route oral; details: plasma
[6] = Oral bioavailability in Sprague-Dawley rat at 5 mg/kg by LC-MS/MS analysis; details: in vivo

| Compound | AUC [1] | bioavailability [2] | Vd [3] | AUC [4] | AUC [5] | bioavailability [6] |
| --- | --- | --- | --- | --- | --- | --- |
| O=C(c1ccc(Oc2nccnc2N2CCC(O)CC2)cc1)c1nc2ccccc2[nH]1 | 4.5 µM·h | 52% | 1.28 L/kg | 11.7 µM·h | – | – |
| CC(=O)N1CCN(c2nccnc2Oc2ccc(C(=O)c3nc4ccccc4[nH]3)cc2)CC1 | 62.1 µM·h | – | 0.165 L/kg | – | 79.2 µM·h | 56% |
